{
  "source": "ChEMBL document CHEMBL5154669",
  "about": "“G-Quadruplex DNA as a Target in Pathogenic Bacteria: Efficacy of an Extended Naphthalene Diimide Ligand and Its Mode of Action” (J Med Chem, 2022)",
  "key": {"Enterobacter cloacae [1]": {"system": "Enterobacter cloacae", "assay": "Bactericidal activity against Enterobacter cloacae LMG 02783 assessed as inhibition of bacterial growth", "format": "functional", "method_in_brief": "(§1)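 A standard MIC plate (128–2 μM, cMHB, 20 h, 37 °C) was read at OD600. Each well then seeded at 10% a fresh compound-free cMHB plate, grown another 20 h at 37 °C and read at OD600. No growth at the same concentration in both plates counted as bactericidal. Growth above the MIC counted as bacteriostatic. Done in triplicate.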"}, "DNA [2]": {"system": "DNA", "assay": "Stabilization of Staphylococcus aureus in G-quadruplex DNA GGGTTTGGGGCGGCGGTTGG assessed as change in melting temperature at 10 uM incubated for 16 hrs by FRET method", "format": "nucleic-acid assay", "details": "in the assay text read “by CD melting method” for “by FRET method”"}, "Enterococcus faecalis [3]": {"system": "Enterococcus faecalis", "assay": "Antibacterial activity against Enterococcus faecalis LMG 16216 assessed as inhibition of bacterial growth incubated for 20 hrs by CLSI based broth microdilution method", "format": "functional", "method_in_brief": "(§2)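 Broth microdilution in cation-adjusted Mueller-Hinton broth following CLSI guidelines. DMSO stocks were at 10 mM; compounds were twofold serially diluted over 128 to 2 μM. The inoculum was at 5 × 10⁵, prepared from colonies grown 20 h at 37 °C and adjusted to 0.5 McFarland. Plates ran 20 h at 37 °C with OD600 read-out. MIC was the lowest concentration inhibiting visible growth, in triplicate.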"}, "Enterococcus faecalis [4]": {"system": "Enterococcus faecalis", "assay": "Bacteriostatic activity against Enterococcus faecalis V583 assessed as inhibition of bacterial growth", "format": "functional", "method_in_brief": "as §1"}, "DNA [5]": {"system": "DNA", "assay": "Stabilization of Escherichia coli in G-quadruplex DNA GGG GCG GGG TGG GTT GG assessed as melting temperature at 10 uM incubated for 16 hrs by FRET method", "format": "nucleic-acid assay"}, "Acinetobacter baumannii [6]": {"system": "Acinetobacter baumannii", "assay": "Antimicrobial activity against Acinetobacter baumannii LMG 01041 assessed as inhibition of bacterial growth in presence of D11 incubated for 20 hrs", "details": "LMG 01041, 20 h"}, "Staphylococcus aureus [7]": {"system": "Staphylococcus aureus", "assay": "Antibacterial activity against Staphylococcus aureus LMG 8224 infected in Galleria mellonella assessed as survival at 5 to 10 mg/kg after 3 days", "details": "dose 5-10 mg/kg, time 3 day"}, "Salmonella enterica [8]": {"system": "Salmonella enterica", "assay": "Antibacterial activity against Salmonella enterica LMG 07233 assessed as inhibition of bacterial growth incubated for 20 hrs by CLSI based broth microdilution method", "format": "functional", "method_in_brief": "as §2"}, "Staphylococcus aureus [9]": {"system": "Staphylococcus aureus", "assay": "Antibacterial activity against Staphylococcus aureus LMG 15975 assessed as inhibition of bacterial growth incubated for 20 hrs by CLSI based broth microdilution method", "format": "functional", "method_in_brief": "as §2"}, "DNA [10]": {"system": "DNA", "assay": "Stabilization of Escherichia coli in G-quadruplex DNA GGG GCG GGG TGG GTT GG assessed as change in melting temperature at 10 uM incubated for 16 hrs by CD melting method"}, "Salmonella enterica [11]": {"system": "Salmonella enterica", "assay": "Bacteriostatic activity against Salmonella enterica LMG 07233 assessed as inhibition of bacterial growth", "format": "functional", "method_in_brief": "as §1"}, "[12]": {"system": "Staphylococcus epidermidis", "assay": "Antibacterial activity against Staphylococcus epidermidis Tu3298 assessed as inhibition of bacterial growth incubated for 20 hrs by CLSI based broth microdilution method", "format": "functional", "method_in_brief": "as §2"}, "Klebsiella aerogenes": {"system": "Klebsiella aerogenes", "assay": "Antibacterial activity against Enterobacter aerogenes LMG 02094 assessed as inhibition of bacterial growth incubated for 20 hrs by CLSI based broth microdilution method", "format": "functional", "method_in_brief": "as §2"}, "DNA [13]": {"system": "DNA", "assay": "Stabilization of Escherichia coli in G-quadruplex DNA GGG GGA GGA GGA CGG GGG assessed as melting temperature at 10 uM incubated for 16 hrs by […]", "format": "nucleic-acid assay", "method_in_brief": "(§3)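 Readout was CD melting, not FRET: 2.5 μM oligonucleotide in 10 mM lithium cacodylate pH 7.4 with KCl set per sequence (initial Tm 60-70 °C). Annealed 95 °C 5 min, cooled to room temperature over 4 h, then ligand 10 μM (4 equiv) equilibrated 16 h at 20 °C. Ellipticity at 260 nm tracked every 0.1 °C, 20-95 °C at 5 °C/min; Tm by van't Hoff two-state fit.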"}, "DNA [14]": {"system": "DNA", "assay": "Stabilization of Staphylococcus aureus in G-quadruplex DNA GGA AGG AGG GGT GAC AGG G assessed as melting temperature at 10 uM incubated for 16 hrs […]", "format": "nucleic-acid assay", "method_in_brief": "as §3"}, "Enterobacter cloacae [15]": {"system": "Enterobacter cloacae", "assay": "Antibacterial activity against Enterobacter cloacae LMG 02783 assessed as inhibition of bacterial growth incubated for 20 hrs by CLSI based broth microdilution method", "format": "functional", "method_in_brief": "as §2"}, "Klebsiella pneumoniae": {"system": "Klebsiella pneumoniae", "assay": "Antimicrobial activity against Klebsiella pneumoniae LMG 20218 assessed as inhibition of bacterial growth in presence of D11 incubated for 20 hrs", "details": "LMG 20218, 20 h"}, "Staphylococcus aureus [16]": {"system": "Staphylococcus aureus", "assay": "Antibacterial activity against Staphylococcus aureus LMG 8224 assessed as inhibition of bacterial growth incubated for 20 hrs by CLSI based broth microdilution method", "format": "functional", "method_in_brief": "as §2"}, "DNA [17]": {"system": "DNA", "assay": "Stabilization of Escherichia coli in G-quadruplex DNA GGT GGG GAG GGG TAA GGG G assessed as change in melting temperature at 10 uM incubated for 16 hrs by FRET method", "format": "nucleic-acid assay", "details": "in the assay text read “by CD melting method” for “by FRET method”", "method_in_brief": "as §3"}, "DNA [18]": {"system": "DNA", "assay": "Stabilization of Staphylococcus aureus in G Quadruplex DNA GGGGCTAATTGGGGCTGGTGG assessed as change in melting temperature at 10 uM incubated for 16 hrs by […]", "format": "nucleic-acid assay", "method_in_brief": "as §3"}, "Staphylococcus aureus [19]": {"system": "Staphylococcus aureus", "assay": "Antibacterial activity against Staphylococcus aureus LMG 10147 assessed as inhibition of bacterial growth incubated for 20 hrs by CLSI based broth microdilution method", "format": "functional", "method_in_brief": "as §2"}, "DNA [20]": {"system": "DNA", "assay": "Stabilization of Escherichia coli in G-quadruplex DNA GGG GGA GGA GGA CGG GGG assessed as change in melting temperature at 10 uM incubated for 16 hrs by FRET method", "format": "nucleic-acid assay", "details": "in the assay text read “by CD melting method” for “by FRET method”", "method_in_brief": "as §3"}, "Acinetobacter baumannii [21]": {"system": "Acinetobacter baumannii", "assay": "Antibacterial activity against Acinetobacter baumannii LMG 01041 assessed as inhibition of bacterial growth incubated for 20 hrs by CLSI based broth microdilution method", "format": "functional", "method_in_brief": "as §2"}, "Staphylococcus aureus [22]": {"system": "Staphylococcus aureus", "assay": "Bacteriostatic activity against Staphylococcus aureus LMG 8224 assessed as inhibition of bacterial growth", "format": "functional", "method_in_brief": "as §1"}, "Bacillus cereus": {"system": "Bacillus cereus", "assay": "Antimicrobial activity against Bacillus cereus ATCC 10987 assessed as inhibition of bacterial growth in presence of D11 incubated for 20 hrs", "details": "ATCC 10987, 20 h"}, "DNA [23]": {"system": "DNA", "assay": "Stabilization of Staphylococcus aureus in G-quadruplex DNA GGGTTTGGGGCGGCGGTTGG assessed as melting temperature at 10 uM incubated for 16 hrs by […]", "format": "nucleic-acid assay", "method_in_brief": "as §3"}, "DNA [24]": {"system": "DNA", "assay": "Stabilization of Staphylococcus aureus in G Quadruplex DNA GGGGCTAATTGGGGCTGGTGG assessed as melting at 10 uM incubated for 16 hrs temperature by […]", "format": "nucleic-acid assay", "method_in_brief": "as §3"}, "Acinetobacter baumannii [25]": {"system": "Acinetobacter baumannii", "assay": "Bacteriostatic activity against Acinetobacter baumannii LMG 01041 assessed as inhibition of bacterial growth", "format": "functional", "method_in_brief": "as §1"}, "Staphylococcus aureus [26]": {"system": "Staphylococcus aureus", "assay": "Antimicrobial activity against Staphylococcus aureus LMG 8224 assessed as inhibition of bacterial growth in presence of D11 incubated for 20 hrs", "details": "LMG 8224, 20 h"}, "Pseudomonas aeruginosa": {"system": "Pseudomonas aeruginosa", "assay": "Antimicrobial activity against Pseudomonas aeruginosa LMG 6395 assessed as inhibition of bacterial growth in presence of D11 incubated for 20 hrs", "details": "LMG 6395, 20 h"}},
  "data": [
    {"smiles": "CN(C)CCCn1c(=O)c2ccc3c(=O)n(CCCN(C)C)c(=O)c4c5[nH]c6ccccc6[nH]c5c(c1=O)c2c34.O=C(O)C(F)(F)F.O=C(O)C(F)(F)F", "values": [
      {"measurement": "MIC", "setting": "Enterobacter cloacae [1]", "value": 8, "unit": "µM"},
      {"measurement": "ΔTm", "setting": "DNA [2]", "value": "> 35.6", "unit": "°C"},
      {"measurement": "MIC", "setting": "Enterococcus faecalis [3]", "value": 4, "unit": "µM"},
      {"measurement": "MIC", "setting": "Enterococcus faecalis [4]", "value": 64, "unit": "µM"},
      {"measurement": "Tm", "setting": "DNA [5]", "value": 82.5, "unit": "°C"},
      {"measurement": "MIC", "setting": "Acinetobacter baumannii [6]", "value": 8, "unit": "µM"},
      {"measurement": "Activity", "setting": "Staphylococcus aureus [7]", "value": 70, "unit": "%"},
      {"measurement": "MIC", "setting": "Salmonella enterica [8]", "value": 64, "unit": "µM"},
      {"measurement": "MIC", "setting": "Staphylococcus aureus [9]", "value": 16, "unit": "µM"},
      {"measurement": "ΔTm", "setting": "DNA [10]", "value": 18.8, "unit": "°C"},
      {"measurement": "MIC", "setting": "Salmonella enterica [11]", "value": 128, "unit": "µM"},
      {"measurement": "MIC", "setting": "[12]", "value": 16, "unit": "µM"},
      {"measurement": "MIC", "setting": "Klebsiella aerogenes", "value": 32, "unit": "µM"},
      {"measurement": "Tm", "setting": "DNA [13]", "value": "> 95", "unit": "°C"},
      {"measurement": "Tm", "setting": "DNA [14]", "value": "> 95", "unit": "°C"},
      {"measurement": "MIC", "setting": "Enterobacter cloacae [15]", "value": 8, "unit": "µM"},
      {"measurement": "MIC", "setting": "Klebsiella pneumoniae", "value": 16, "unit": "µM"},
      {"measurement": "MIC", "setting": "Staphylococcus aureus [16]", "value": 16, "unit": "µM"},
      {"measurement": "ΔTm", "setting": "DNA [17]", "value": 31, "unit": "°C"},
      {"measurement": "ΔTm", "setting": "DNA [18]", "value": 27.3, "unit": "°C"},
      {"measurement": "MIC", "setting": "Staphylococcus aureus [19]", "value": 16, "unit": "µM"},
      {"measurement": "ΔTm", "setting": "DNA [20]", "value": "> 24.8", "unit": "°C"},
      {"measurement": "MIC", "setting": "Acinetobacter baumannii [21]", "value": 64, "unit": "µM"},
      {"measurement": "MIC", "setting": "Staphylococcus aureus [22]", "value": 128, "unit": "µM"},
      {"measurement": "MIC", "setting": "Bacillus cereus", "value": 8, "unit": "µM"},
      {"measurement": "Tm", "setting": "DNA [23]", "value": "> 95", "unit": "°C"},
      {"measurement": "Tm", "setting": "DNA [24]", "value": 88.3, "unit": "°C"},
      {"measurement": "MIC", "setting": "Acinetobacter baumannii [25]", "value": 128, "unit": "µM"},
      {"measurement": "MIC", "setting": "Staphylococcus aureus [26]", "value": 16, "unit": "µM"},
      {"measurement": "MIC", "setting": "Pseudomonas aeruginosa", "value": 4, "unit": "µM"}
    ]}
  ]
}
